Data set [1] deals with Poly [ADP-ribose] polymerase 1 (Homo sapiens, UniProt P09874). As to the kind of experiment: Inhibition of human PARP1.
Data set [2] can be described thus: Drug level in mouse brain at 32 mg/kg, po after 2.0 hrs. In kind it is ADME, organism-based. On the set-up: dose 32 mg/kg, route oral. The conditions noted are these: read-out: Drug uptake. The procedure, abridged: (§1)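 Mice dosed orally at 32 mg/kg (n = 2). Compound levels in brain (µg/g tissue) and plasma (µg/mL) measured by ex vivo assay at 0.5 and 2.0 h after dosing.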

Data set [3] can be described thus: Drug level in mouse plasma at 32 mg/kg, po after 0.5 hr. In kind it is ADME, organism-based. Also on record: dose 32 mg/kg, route oral. A digest of the protocol:
as §1

Data set [4] can be described thus: Metabolic stability assessed as Intrinsic clearance in mouse liver microsomes after 60 mins. In general terms: Liver microsomes are a subcellular fraction often used to study metabolism.
Data set [5] in a line: Drug level in mouse brain at 32 mg/kg, po after 0.5 hr. The conditions noted are these: read-out: Drug uptake. In kind it is ADME, organism-based. Also on record: dose 32 mg/kg, route oral. The procedure, abridged: as §1
Data set [6] can be described thus: Drug level in mouse plasma at 32 mg/kg, po after 2.0 hrs. In kind it is ADME, organism-based. On the set-up: dose 32 mg/kg, route oral. The procedure, abridged: as §1
A short description of data set [7]: Metabolic stability assessed as Intrinsic clearance in human liver microsomes after 60 mins.

Sequence of Poly [ADP-ribose] polymerase 1 (P09874 whole entry): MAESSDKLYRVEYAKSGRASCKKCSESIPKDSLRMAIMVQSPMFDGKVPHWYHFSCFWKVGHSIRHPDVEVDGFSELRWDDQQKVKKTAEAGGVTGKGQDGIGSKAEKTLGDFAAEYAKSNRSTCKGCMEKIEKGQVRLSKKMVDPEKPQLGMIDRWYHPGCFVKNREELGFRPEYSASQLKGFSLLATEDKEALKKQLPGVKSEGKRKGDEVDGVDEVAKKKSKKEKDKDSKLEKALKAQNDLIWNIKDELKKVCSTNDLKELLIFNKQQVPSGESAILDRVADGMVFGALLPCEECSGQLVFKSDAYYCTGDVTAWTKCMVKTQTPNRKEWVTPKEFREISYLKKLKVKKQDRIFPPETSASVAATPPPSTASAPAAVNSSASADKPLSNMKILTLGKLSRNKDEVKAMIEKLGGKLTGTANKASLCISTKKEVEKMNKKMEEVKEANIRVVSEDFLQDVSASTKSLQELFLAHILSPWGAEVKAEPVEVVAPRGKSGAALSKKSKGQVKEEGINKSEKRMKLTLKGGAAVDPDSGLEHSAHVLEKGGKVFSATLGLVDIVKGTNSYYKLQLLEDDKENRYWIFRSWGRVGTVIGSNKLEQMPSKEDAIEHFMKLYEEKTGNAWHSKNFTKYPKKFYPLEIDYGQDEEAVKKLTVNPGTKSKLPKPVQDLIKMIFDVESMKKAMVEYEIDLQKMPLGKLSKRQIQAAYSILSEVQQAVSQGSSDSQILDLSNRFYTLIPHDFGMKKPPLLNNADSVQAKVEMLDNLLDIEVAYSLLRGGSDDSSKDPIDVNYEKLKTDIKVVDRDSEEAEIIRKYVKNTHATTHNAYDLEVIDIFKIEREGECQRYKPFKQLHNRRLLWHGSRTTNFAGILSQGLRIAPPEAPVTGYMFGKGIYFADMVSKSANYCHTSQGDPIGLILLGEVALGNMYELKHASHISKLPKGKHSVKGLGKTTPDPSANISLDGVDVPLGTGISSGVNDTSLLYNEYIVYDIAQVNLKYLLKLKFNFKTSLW

Broadly, the IC50 is the concentration needed to halve the response being measured. High values mean lower potency, low ones higher potency. In turn, `O=c1[nH]c(C2=CC(N3CC=C(c4ccc(F)cc4)CC3)CC2)nc2ccccc12` (configuration not stated) had an IC50 in data set [1] of 18 nM. This lies in the double-digit nanomolar range.

What is called CLint scaled is the rate of metabolic loss divided by the concentration. Consider `O=c1[nH]c(C2=CC(N3CC=C(c4ccc(F)cc4)CC3)CC2)nc2c(Cl)cccc12` (configuration not stated), for which the concentration at 2 h is 900 ng/g in data set [2] and 17700 ng/mL in data set [6]. In addition, the concentration at 0.5 h in data set [3] is 15200 ng/mL; in data set [5], 400 ng/g. In data set [1], this compound registered a half-inhibitory concentration (IC50) of 36 nM. The CLint scaled at 1 h in data set [4] came out at 1330 mL/min/kg; in data set [7] it was 54 mL/min/kg.

Turning to `Cc1cccc2c(=O)[nH]c(C3=CC(N4CCC(c5ccc(Cl)cc5)CC4)CC3)nc12` (configuration not stated), the half-inhibitory concentration (IC50) in data set [1] was 46 nM.

`O=c1[nH]c(C2=C[C@H](N3CCC(c4ccc(F)cc4)CC3)CC2)nc2c(Cl)cccc12` displayed an IC50 in data set [1] of 257 nM.

On to `Cc1cccc2c(=O)[nH]c(CCCN3CC=C(c4ccc(F)cc4)CC3)nc12`, for which, in data set [1], 8 nM corresponded to half-maximal inhibition (IC50).

For the compound `O=c1[nH]c(C2=C[C@H](N3CC=C(c4ccccc4)CC3)CC2)nc2c(Cl)cccc12`, the half-inhibitory concentration (IC50) in data set [1] worked out at 286 nM. Compared with the last compound, the IC50 is about 36-fold higher.

With `O=c1[nH]c(N2CC(N3CC=C(c4ccccc4)CC3)C2)nc2ccccc12`, the midpoint of inhibition in data set [1], the IC50, lay at 504 nM.

The compound `O=c1[nH]c(C2CCCC(N3CC=C(c4ccccc4)CC3)C2)nc2ccccc12` (racemic) returned an IC50 in data set [1] of 1800 nM.

As to `O=c1[nH]c(CCCN2CC=C(c3ccc(F)cc3)CC2)nc2c(Cl)cccc12`, the results for the concentration at 2 h in data set [2] and in data set [6] were 2800 ng/g and 1200 ng/mL, respectively. Moreover, the concentration at 0.5 h in data set [3] was 1900 ng/mL; in data set [5], 8400 ng/g. Also, in data set [4], the CLint scaled at 1 h turned out to be 3910 mL/min/kg.

For the compound `O=c1[nH]c(C2=C[C@@H](N3CCC(c4ccc(F)cc4)CC3)CC2)nc2c(Cl)cccc12`, the concentration at 2 h in data set [2] was found to be 12500 ng/g; in data set [6] it was 11300 ng/mL. Also, the concentration at 0.5 h in data set [3] was 13600 ng/mL; in data set [5], 6700 ng/g. This compound also showed an IC50 in data set [1] of 35 nM. In addition, the CLint scaled at 1 h in data set [4] came to 686 mL/min/kg; in data set [7], 17 mL/min/kg.

`Cc1cccc2c(=O)[nH]c(C3=CC(N4CCC(c5ccc(F)cc5)CC4)CC3)nc12` (configuration not stated) had an IC50 in data set [1] of 30 nM.

For `O=c1[nH]c([C@H]2CC[C@@H](N3CC=C(c4ccccc4)CC3)CC2)nc2ccccc12`, 1600 nM corresponded to half-maximal inhibition in data set [1] (IC50).

For the compound `O=c1[nH]c(C2=CC(N3CC=C(c4ccccc4)CC3)CCC2)nc2ccccc12` (configuration not stated), the 50% inhibitory concentration (IC50) in data set [1] came out at 160 nM. This IC50 lies about 10-fold lower than the previous one.

In the case of `Cc1cccc2c(=O)[nH]c(C3=CC(N4CCN(c5ccc(Cl)cc5)CC4)CC3)nc12` (configuration not stated), half-maximal inhibition in data set [1] (IC50) was put at 12 nM.

For the compound `O=c1[nH]c(C2CCC(N3CCC(c4ccccc4)CC3)C2)nc2ccccc12` (stereo in doubt; cis), the IC50 in data set [1] turned out to be 435 nM. Compared with the last compound, the IC50 is about 36-fold higher.

`O=c1[nH]c(C2=CC(N3CCN(c4ccc(F)cc4)CC3)CC2)nc2c(Cl)cccc12` (configuration not stated) gave an IC50 in data set [1] of 25 nM.

Take `O=c1[nH]c(C2=C[C@@H](N3CCC(c4ccccc4)CC3)CC2)nc2c(Cl)cccc12`: the concentration at 2 h in data set [2] was found to be 18100 ng/g; in data set [6], 4400 ng/mL. Besides, the concentration at 0.5 h in data set [3] is 8700 ng/mL; in data set [5], 19800 ng/g. This compound also returned an IC50 in data set [1] of 8.7 nM. Also, the figures for the CLint scaled at 1 h in data set [4] and in data set [7] were 1160 mL/min/kg and 22 mL/min/kg, respectively.

In the case of `O=c1[nH]c(CCCN2CCC(c3ccc(F)cc3)CC2)nc2c(Cl)cccc12`, the IC50 in data set [1] worked out at 47 nM.

In data set [1], `O=c1[nH]c([C@H]2CC[C@H](N3CC=C(c4ccccc4)CC3)CC2)nc2ccccc12` registered an IC50 of 8400 nM. This IC50 is about 180-fold higher than that of the compound before.

`O=c1[nH]c(N2CCC(N3CC=C(c4ccccc4)CC3)C2)nc2ccccc12` (configuration not stated) showed a half-maximal inhibitory concentration (IC50) in data set [1] of 300 nM. This IC50 is about 28-fold lower than that of the compound before.

The compound `Cc1cccc2c(=O)[nH]c(C3=CC(N4CC=C(c5ccc(F)cc5)CC4)CC3)nc12` (configuration not stated) yielded an IC50 in data set [1] of 25 nM.

For `O=c1[nH]c(CCCN2CCC(c3ccccc3)CC2)nc2c(Cl)cccc12`, the results for the concentration at 2 h in data set [2] and in data set [6] were 3900 ng/g and 9400 ng/mL, respectively. Moreover, the concentration at 0.5 h in data set [3] worked out at 12500 ng/mL; in data set [5], 11600 ng/g. In addition, inhibition in data set [1] was half-maximal at 103 nM (IC50).

In data set [1], `O=c1[nH]c(C2CCC(N3CCC(c4ccccc4)CC3)C2)nc2ccccc12` (stereo in doubt; trans) showed an IC50 of 555 nM. In other words, the sub-micromolar range.

In turn, `O=c1[nH]c(CCCN2CC=C(c3ccc(Cl)cc3)CC2)nc2ccccc12` displayed an IC50 in data set [1] of 8.9 nM.

Compound `O=c1[nH]c(CCCN2CC=C(c3ccc(F)cc3)CC2)nc2ccccc12` yielded an IC50 in data set [1] of 16 nM. Against the preceding compound, the IC50 is about 1.8-fold higher.

As for `O=c1[nH]c(C2=C[C@@H](N3CC=C(c4ccccc4)CC3)CC2)nc2c(Cl)cccc12`, the concentration at 2 h in data set [2] came to 3000 ng/g; in data set [6] it was 18100 ng/mL. Also, the concentration at 0.5 h in data set [3] came out at 17100 ng/mL; in data set [5], 2000 ng/g. This compound also came in with an IC50 in data set [1] of 15 nM.

Take `O=c1[nH]c(CCCN2CC=C(c3ccccc3)CC2)nc2c(Cl)cccc12`: the concentration at 2 h worked out at 8400 ng/g in data set [2] and 1200 ng/mL in data set [6]. Besides, the concentration at 0.5 h is 1300 ng/mL in data set [3] and 8000 ng/g in data set [5].

As for `O=c1[nH]c(C2=CC(N3CC=C(c4ccccc4)CC3)CC2)nc2ccccc12` (racemic), it took 16 nM to reach half-maximal inhibition in data set [1] (IC50). This counts as double-digit nanomolar.

On to `O=c1[nH]c(C2=CC(N3CCN(c4ccc(Cl)cc4)CC3)CC2)nc2ccccc12` (configuration not stated), for which the figures for the concentration at 2 h in data set [2] and in data set [6] were 2200 ng/g and over 20400 ng/mL, respectively. Moreover, the concentration at 0.5 h in data set [3] is over 20100 ng/mL; in data set [5], 1300 ng/g. The IC50 in data set [1] stood at 25 nM.

For the compound `Cc1cccc2c(=O)[nH]c(CCCN3CC=C(c4ccc(Cl)cc4)CC3)nc12`, half-maximal inhibition in data set [1] (IC50) was put at 16 nM.

(Values after ChEMBL document CHEMBL1139823, “Rational design of conformationally restricted quinazolinone inhibitors of poly(ADP-ribose)polymerase” (Bioorg Med Chem Lett, 2007).)
